According to ChEMBL document CHEMBL4431303, “Minor Pyranonaphthoquinones from the Apothecia of the Lichen Ophioparma ventosa” (J Nat Prod, 2016):
pIC50: −log10 of the molar value. ≈ marks a conversion by molar mass, not a printed value. Calls of active or inactive are those of the source. No cut-off for these calls is given here.

Assays:
HCT-116 = assay: Cytotoxicity against human HCT116 cells assessed as cell growth inhibition; type: functional, cell-based
Procedure, shortened: (§1)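 Inhibition of proliferation tested on a panel of human lines: Huh7D12 (differentiated hepatocellular carcinoma), Caco 2 (differentiating colorectal adenocarcinoma), MDA-MB-231 (breast carcinoma), HCT-116 (actively proliferating colorectal carcinoma), PC3 (prostate carcinoma) and NCI-H2 (lung carcinoma). Diploid skin fibroblasts served as the normal control line. Result reported as IC50.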

Fibroblast = assay: Cytotoxicity against human Fibroblasts assessed as cell growth inhibition; type: cell-based; procedure, shortened: as §1
[1] = Cytotoxicity against human NCI-H2 cells assessed as cell growth inhibition; type: functional, cell-based; procedure, shortened: as §1
B16 = assay: Cytotoxicity against mouse B16 cells assessed as cell growth inhibition incubated for 72 hrs by MTT assay; type: functional, cell-based; conditions: B16, 72 h
[2] = Cytotoxicity against human Huh7D12 cells assessed as cell growth inhibition; type: functional, cell-based; conditions: Huh-7D12
[3] = Antioxidant activity assessed as superoxide anion radical scavenging activity after 5 mins by spectrophotometric analysis; type: functional
Procedure, shortened: (§2)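 Nonenzymatic superoxide scavenging read in 96-well plates. Final mixture: NADH 78 μM, NBT 50 μM, PMS 10 μM, test compound at 350, 116, 39 and 13 μM. Reagents in 16 mM Tris-HCl pH 8, compounds in DMSO. After 5 min at room temperature, absorbance at 560 nm against a no-PMS blank. IC50 taken from steady-state percent inhibition per dilution. Ascorbic acid as positive control. Triplicates averaged.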

[4] = Antioxidant activity after 5 mins by NBT assay; type: functional; procedure, shortened: as §2
MDA-MB-231 = assay: Cytotoxicity against human MDA-MB-231 cells assessed as cell growth inhibition; type: functional, cell-based
[5] = Antioxidant activity assessed as DPPH radical scavenging activity after 5 mins by spectrophotometric analysis; type: functional
Caco-2 = assay: Cytotoxicity against human Caco2 cells assessed as cell growth inhibition; type: functional, cell-based
HaCaT = assay: Cytotoxicity against human HaCaT cells assessed as cell growth inhibition incubated for 72 hrs by MTT assay; type: functional, cell-based
PC-3 = assay: Cytotoxicity against human PC3 cells assessed as cell growth inhibition; type: functional, cell-based; procedure, shortened: as §1

Compound | pIC50 (HCT-116) | pIC50 (Fibroblast) | pIC50 [1] | pIC50 (B16) | pIC50 [2] | inhibition [3] | pIC50 [4] | pIC50 (MDA-MB-231) | IC50 [5] | pIC50 (Caco-2) | pIC50 (HaCaT) | pIC50 (PC-3) | pIC50 [3]
COC1=CC(=O)c2c(O)c3c(c(O)c2C1=O)C[C@H](C)OC3=O | 5.59 | 5.40 | 5.60 | 5.62 | 5.52 | Active | 5.72 | 5.00 | > 500 µg/mL | 5.40 | 4.85 | 5.40 | 
CC(=O)O[C@H]1C(=O)[C@@]2(C)[C@H]([C@H](OC(=O)c3ccccc3)[C@]3(O)C[C@H](OC(=O)[C@H](O)[C@@H](NC(=O)c4ccccc4)c4ccccc4)C(C)=C1C3(C)C)[C@]1(OC(C)=O)CO[C@@H]1C[C@@H]2O [PACLITAXEL] | 8.52 | < 6.60 | 7.70 |  | 8.10 |  |  | 7.68 |  | 7.85 |  | 8.40 | 
CC[C@]1(O)C[C@H]2CN(CCc3c([nH]c4ccccc34)[C@@](C(=O)OC)(c3cc4c(cc3OC)N(C=O)[C@H]3[C@@](O)(C(=O)OC)[C@H](OC(C)=O)[C@]5(CC)C=CCN6CC[C@]43[C@@H]65)C2)C1 [VINCRISTINE] |  |  |  | 6.30 |  |  |  |  |  |  | 6.19 |  | 
O=C1O[C@H]([C@@H](O)CO)C(O)=C1O [ASCORBIC ACID] |  |  |  |  |  | Active | 4.66 |  |  |  |  |  | 
COc1cccc2c1C(=O)c1c(O)c3c(c(O)c1C2=O)C[C@@](O)(C(=O)CO)C[C@@H]3O[C@H]1C[C@H](N)[C@H](O)[C@H](C)O1 [DOXORUBICIN] | 7.10 | 7.40 | 7.40 | 6.37 | 7.22 |  |  | 7.52 |  | 7.52 | 6.28 | 7.05 | 
COC1=CC(=O)c2c(O)c3c(c(O)c2C1=O)[C@@H](OC)[C@H](C)OC3=O |  |  |  |  |  | Active | 5.21 |  | Not Active |  |  |  | 
COC1=CC(=O)c2c(O)c3c(c(O)c2C1=O)[C@@H]1O[C@@H](C)C[C@@H]1OC3=O |  |  |  | < 5.00 |  |  | 4.30 |  | Not Active |  | < 5.00 |  | 4.30
CC[C@H](CO)Nc1nc(NCc2ccccc2)c2ncn(C(C)C)c2n1 [SELICICLIB] |  | 5.15 | 4.74 |  |  |  |  |  |  |  |  |  | 
O=C(O)c1cc(O)c(O)c(O)c1 [GALLIC ACID] |  |  |  |  |  |  |  |  | 7.2 µg/mL (≈ 42.3 µM) |  |  |  | 
